According to the RNAGym collection of RNA variant scans (doi:10.1126/science.aae0568):
Fewer inactive variants are shown than the library holds.

B1: tRNA (parent)
chain: GUUCCGUUGGCGUAAUGGUAACGCGUCUCCCUCCUAAGGAGAAGACUGCGGGUUCGAGUCCCGUACGGAACG

Variants of: B1
Test: yeast fitness relative to wild type (ratio to wild type); higher = fitter; tRNA-Arg(CCU), competitive growth, 37 C, YPD
In short: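 Changes in genotype frequencies gave Darwinian fitness relative to wild type. Frequencies were read by 100-nucleotide paired-end sequencing of gene amplicons before and after pooled Saccharomyces cerevisiae strains, carrying tRNA-Arg(CCU) gene variants at the native locus, were competed in YPD at 37°C for 24 hours in six replicates. A genotype was kept only with ≥ 100 starting reads, and estimates < 0.5 were set to 0.5.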

Variant	yeast fitness
A21U	0.861
C11A U13C C27A C60G A65G	≤ 0.5
U8C G9A	0.894
C22G C66U A69C	0.564
A14U A15G U53G	≤ 0.5
C49U G51C U64C G68A	≤ 0.5
C5G C11G C62U	≤ 0.5
G10A C24A C29G U35A A36U	≤ 0.5
C34A C46U U47A	≤ 0.5
U19G C46U	0.962
A14G A15U G67U	≤ 0.5
C11U G52C A69G	≤ 0.5
U13A G25C C27A C30G A40C C60U C66G	≤ 0.5
A21U G25A A69C	0.605
U2A C4U G44C C61A	≤ 0.5
G25C U28C C55A	0.539
A14U C24A C55G	≤ 0.5
A40G A70U	0.891
C27U U59C A69U	0.795
U2A C27A C60U U64C A69G	≤ 0.5
G10C C27G A42C C66U	0.534
C4G A14G A69C	0.508
G48A C60A	0.695
C5A A20U C31G C49G	≤ 0.5

Variant	yeast fitness
C22U U47C G51C C66U	≤ 0.5
C4G G44C U47A	0.592
U19C C22U	0.895
G48A C62A	0.978
G39C A42G A43U C62U A69U	≤ 0.5
G9A U32G A40C C46G	≤ 0.5
U7A G10A G41C A42U C46A C61G	0.561
C29U A36G A40U G56C A69C	≤ 0.5
U35A C55A C66A	≤ 0.5
G18C G44U	0.554
G39A U47A A57G	≤ 0.5
G25C C33A A45C C46A	0.518
U16A G58A	0.859
G10A A20U A45U C55U A70C	0.576
G9A U19G C66U	0.64
A37U C49U C61U	0.527
U2C A15U A20U	≤ 0.5
U2C A57U	0.685
G48C A69C	1.05
U2C G6A A20U C30U A36U C62U	≤ 0.5
A20G C24U U26A C61G A65C	0.567
A15C G25A U26C A69U	≤ 0.5
C24G U64A	0.631
C30A A57G A70U	0.765

Variant	yeast fitness
U7C G51A	0.856
U2A C4G C34U	≤ 0.5
U3G U28A	0.605
U3C G12A A45U A69C	≤ 0.5
G23A C33G A43C	≤ 0.5
C5G C61G	0.63
C5U A37U C49A G56C	≤ 0.5
C31G C34U C46U G56A G63A	≤ 0.5
A36G U59C A69U	0.783
U3G A37U	0.683
G10A A15U A21C G25C G56A	≤ 0.5
C11U C30U C34G	0.576
A14G G17A C34U C55G	≤ 0.5
A14G G25A U32A	0.56
U13G C22U C31A A70U	≤ 0.5
U2C C5G C27U A45G U53C	≤ 0.5
U19G C29U A40C A65G	≤ 0.5
U7A A14G C31U A43C C46U G63C C66U	≤ 0.5
C11U C24U C49A C62A	≤ 0.5
A15U G38C G39A A43C U54C C60G A65C	≤ 0.5
U7A G9C G17C C61U G68C	≤ 0.5
G23C C61A	≤ 0.5
U2A C5U G48A	0.611
A14C G17U C27U	0.647

Variant	yeast fitness
C29G U47G	0.707
C29G U47A	0.561
U19G C30A A45U G58C A69U	≤ 0.5
U8A A15U A20U G25C C29A A40C G50A	≤ 0.5
G9A C24U G38C G56C	≤ 0.5
C30G A36U C49G U53C G58C G67A A70U	≤ 0.5
U8C U19A A40C G44C G48C	≤ 0.5
G6C A40G C61A	≤ 0.5
A15C A20U C30A C31G	≤ 0.5
C30U C55G G58C	0.526
C11U A21U U35A A36U	≤ 0.5
A40G U53C C61A C62G	≤ 0.5
C4G C55U G63A G68C	≤ 0.5
G38A A70C	0.942
U19A C33U A36U C66U	≤ 0.5
U8C C11G G25A C60A C62U G68C	≤ 0.5
C5U G63C	0.664
G6C C62A G67C	≤ 0.5
U3C C31U C62G	0.665
A20G A70G	1.02
A40C C55G	0.527
C24A G56C	0.626
A20C G56C	0.625
A15C A37C G41C C66A	0.589

Variant	yeast fitness
C22U C27A A45G G48C	≤ 0.5
A14C C27A U54A A69G	0.647
C11A C62A A70U	≤ 0.5
A21G C22U C29G A45C	0.515
C11U U26A A43U C60A A65G	0.531
G25A G44C C61G	0.526
G9A U16C A20G A42G G68U	≤ 0.5
A20U G50A	0.88
U7G A36U C60U	≤ 0.5
C27G G48A G51A	0.527
C4G C11A C66G	≤ 0.5
C22A A42G	0.923
C5U U7A G18U U28A	≤ 0.5
C33G C55U G56C A69C	0.831
C11U U19A A37C A40C	0.501
A37C G41A C49U C60G	≤ 0.5
U3C C31G G51C	0.55
G17C C22U U32C A40U C66U	≤ 0.5
A15C U26C G48C	≤ 0.5
C27A A57U	0.737
C5U C11G C24U A42C	0.552
A14U G17C A57G	0.505
C29G C49U G68A	≤ 0.5
C4A A14U A20C U28G A70C	≤ 0.5

Variant	yeast fitness
C5G C30U U32A C61G	≤ 0.5
C5G G25C A37G	0.504
A14C C29A G48A G50A	≤ 0.5
A14C C24U A36G G68C	≤ 0.5
U7C C34U A70G	≤ 0.5
C30A A36U A42G	≤ 0.5
G6A A15U C27A A65C A69C	≤ 0.5
U19C A57G A70U	0.601
U2G U13C A21G U35A	≤ 0.5
C5U C11U A15G G48C G63U A70U	≤ 0.5
U3A G9C A20C A21C G25A G56A U64C	0.73
C11A G68C	0.656
C5G A40C U59A	≤ 0.5
C24G A40C G56U	≤ 0.5
G39C A69U	0.826
C4G C27U C29G	≤ 0.5
C33G A40C	0.697
U8C C24G G25A A43G	≤ 0.5
U8C G44A U53C C55A A70U	≤ 0.5
C11U A15G A65G	0.766
G23C C30A	0.6
G10A C29A A45U	≤ 0.5
G12C G25C	0.762
C4A U13A	0.595

Variant	yeast fitness
A15G C27A C31A A57C	≤ 0.5
C5G C27G A57C	≤ 0.5
U19C A40C A65U	0.605
A20U C34G A42G A43U A65G A70U	≤ 0.5
A14C A40G A42U	≤ 0.5
A21G G23A G52C	≤ 0.5
A14G C31G A45G G56U	≤ 0.5
A15C A36G C49U	0.533
A15U C24A C29G	≤ 0.5
C11G U28C A36G A43C	≤ 0.5
C5A A70U	0.822
G9A A14U C34G A37C	≤ 0.5
C29U G63A G67A	0.523
G25C C34A	0.625
C4U C30A A36G	0.839
A15C U26G U28C A37G G41A C49G	0.59
C5U G48C	0.853
U2A U59C	0.995
U2A C22U A40C	0.631
C11G G23C A36U G44C C62A	≤ 0.5
C61U C62G	0.718
U7G A65C	0.998
U3C G9A G50A	0.838
